Where two headings read alike, the source gives them in different places.
How the values were obtained:
Notum [1] = biological target: T1, Notum (Homo sapiens, UniProt Q6P988); assay: Notum inhibition assay; format: biochemical; conditions: for time-dependence of Notum inhibition: pre-incubation 3 and 33 min; for inhibition manner against Notum: inhibition kinetic analyses, Lineweaver-Burk plots
T1 sequence (Q6P988 20-496): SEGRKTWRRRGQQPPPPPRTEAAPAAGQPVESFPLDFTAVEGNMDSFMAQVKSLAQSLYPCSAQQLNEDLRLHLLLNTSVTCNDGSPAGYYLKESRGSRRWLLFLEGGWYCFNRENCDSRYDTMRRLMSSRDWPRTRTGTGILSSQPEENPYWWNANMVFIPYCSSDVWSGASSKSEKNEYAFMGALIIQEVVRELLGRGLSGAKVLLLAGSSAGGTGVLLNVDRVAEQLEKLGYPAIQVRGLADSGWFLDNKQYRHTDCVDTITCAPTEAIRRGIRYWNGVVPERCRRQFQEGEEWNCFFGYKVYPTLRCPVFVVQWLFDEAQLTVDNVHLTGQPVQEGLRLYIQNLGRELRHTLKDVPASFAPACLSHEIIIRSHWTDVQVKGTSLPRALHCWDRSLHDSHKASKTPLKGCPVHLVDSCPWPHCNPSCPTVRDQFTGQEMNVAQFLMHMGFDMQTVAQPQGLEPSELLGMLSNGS
Outline: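 Notum expressed and purified per an earlier protocol. The 200 μL mix held 10 μM OPTS, 0.1 M Tris-HCl pH 7.4 and inhibitor, preincubated at 37 °C for 3 min. For time-dependence, parallel preincubations of 3 and 33 min ran before OPTS addition. Product fluorescence was read at ex 403/em 510 nm after subtracting no-enzyme blanks. IC50 came from nonlinear regression.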

MC3T3-E1 cells [2] = assay: CCK-8 cell viability assay; format: cell-based; conditions: CCK-8, Fig. S5
MC3T3-E1 cells [3] = assay: Osteoblast differentiation: ALP level, ALP staining and alizarin red S staining; format: cell-based; conditions: for level of ALP: MC3T3-E1 osteoblasts, induced differentiation 5 days, Fig. S6
Outline: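 MC3T3-E1 cells were grown in DMEM with 10% FBS and 1% penicillin-streptomycin at 37 °C, 5% CO2. Cells were seeded at 2 × 10³ cells/well for 24 h, then moved to induction medium (10 mM β-glycerophosphate, ascorbic acid) with Dex and test compound added together. ALP staining (BCIP/NBT) followed 7 days and 4% paraformaldehyde fixation (RT, 15 min). ARS staining followed 21 days. Both were viewed by microscope.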

Notum [4] = biological target: T1, Notum; conditions: cited from earlier work
MC3T3-E1 cells [5] = assay: RNA sequencing of Dex-challenged osteoblasts; format: cell-based
Outline: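 Dex-treated MC3T3-E1 cells then received test compound and were cultured for 7 days. Total RNA was extracted from control (DMSO), Dex and Dex plus test compound groups for sequencing.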

healthy mice = assay: Safety assessment of rhein in mice; format: in vivo, C57BL/6J mice; conditions: 200 mg/kg orally once daily for 14 days, vs control
Outline: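 One group received 0.5% CMC-Na vehicle. The other received test compound at 200 mg/kg orally once daily for 14 days. At the end, serum plus heart, liver, spleen, lung and kidney were collected. Data are mean ± standard deviation, compared by Student's t-test (P < 0.05).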

[6] = cited from earlier work
[7] = test system: Dex-induced osteoporosis mice; assay: In vivo anti-osteoporosis effects in Dex-induced osteoporosis mice; set-up: species or system C57BL/6J mice; conditions: for cortical and cancellous bones (micro-CT, H&E): rhein 40 and 80 mg/kg i.g. 5 weeks, PTH i.p., vs Dex
[8] = cited from earlier work; remark: listed apart in the source
[9] = treatment 7 days, Dex-challenged MC3T3-E1

Row | Molecule | IC50 (Notum [1]) | time-dependence of Notum inhibition (Notum [1]) | Ki (Notum [1]) | inhibition manner against Notum (Notum [1]) | growth rates of MC3T3-E1 cells (MC3T3-E1 cells [2]) | level of ALP (MC3T3-E1 cells [3]) | cortical and cancellous bones (micro-CT, H&E) [7] | further results
1 | Cc1cc(O)c2c(c1)C(=O)c1cccc(O)c1C2=O [Chrysophanol] | 946 ± 55.1 nM | not time-dependent |  |  |  |  |  | 
2 | Cc1cc(O)c2c(c1)C(=O)c1cc(O)cc(O)c1C2=O [Emodin] | 286 ± 23.5 nM | not time-dependent | 276 nM | competitive | not enhanced | significantly up-regulated |  | pro-differentiation effects on MC3T3-E1 cells (MC3T3-E1 cells [3]; relative high dose 5 μM): slight pro-differentiation effects
3 | C=C1C(=O)O[C@@H]2C[C@@]3(C)CCCC(=C)[C@@H]3C[C@H]12 [Isoalantolactone] |  |  |  |  |  |  |  | IC50 (Notum [4]; previously reported natural Notum inhibitor ref 41): 60.6 nM
4 | O=C(O)c1cc(O)c2c(c1)C(=O)c1cccc(O)c1C2=O [Rhein] | 9.98 ± 0.84 nM | not time-dependent | 13.6 nM | competitive | not enhanced | significantly up-regulated | thickened significantly | expression of Wnt signaling-related genes (WNT6, GSK3β) and osteogenic differentiation-related genes (RUNX2, BMP4) (MC3T3-E1 cells [5]; Dex-challenged MC3T3-E1, RNA sequencing): significantly restored; genes downregulated in comparison to the Dex-challenged group (MC3T3-E1 cells [5]; [9]): 78; genes upregulated in comparison to the Dex-challenged group (MC3T3-E1 cells [5]; [9]): 67; body weight at the outset and at the end of animal tests (healthy mice): no noticeable discrepancy; serum safety indicators (ALB, ALP, ALT, AST, CK, CREA, GLU, TC, TG, TP, BUN) (healthy mice): no significant difference; reduced ALP staining intensity and decreased matrix mineralisation level (MC3T3-E1 cells [3]; 0.5 μM, Dex-challenged MC3T3-E1 cells): totally restored; ALP staining intensity and matrix mineralisation level of osteoblasts (MC3T3-E1 cells [3]; dose-dependent, ALP day 7, ARS day 21, Dex-treated MC3T3-E1): significantly increased; pro-differentiation effects on MC3T3-E1 cells (MC3T3-E1 cells [3]; low dose 0.5 μM): more significant pro-differentiation effects; oral bioavailability [6]: very lower; Notum expression levels in cortical bone (immunofluorescence) ([7]; Dex-challenged mice treated with rhein): significantly suppressed; BV/TV and BMD at the distal femur ([7]; rhein group, micro-CT): did not increase significantly; BMD increase at the mid femur ([7]; rhein group, micro-CT, compared with distal femur): more prominent; metabolic stability [8]: poor
5 | Cn1c(=O)c2c(ncn2C)n(C)c1=O [caffeine] |  |  |  |  |  |  |  | IC50 (Notum [4]; previously reported natural Notum inhibitor ref 46): 200000 nM
6 | parathyroid hormone 1–34 [PTH, reference compound] |  |  |  |  |  |  | thickened significantly | 
